CYP2C19 inhib: human CYP2C19 inhibition; P33261; CYP2C19 Supersomes, luciferin-H EGE luminescence, 30 min; inhibition, % at 5 µM; 96,000 compounds, 21% hits; AID 778;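 active = CYP2C19 inhibition above a set limit at 5 µM in the primary screen, cut at about 50% in these data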;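 also: plate controls were negative control wells for no effect and 2.5 mM tranylcypromine positive control for full effect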
CYP2C9 inh: blocks human cytochrome P450 2C9 | AID 777 | 96,000 compounds, 20% hits | CYP2C9 Supersomes, luciferin-H conversion, luminescence | inhibition, % at 5 µM;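 active = blocking of liver enzyme CYP2C9 beyond about 50% at 5 µM, limit read from the data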
CYP2C19 activ: cytochrome P450 2C19 (human) activation | recombinant CYP2C19, luciferin-H EGE luminescence; active compounds read high; 0 = fully inhibited enzyme, 1 = untreated enzyme | 96,000 tested, under 10 active | activation factor at 5 µM;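 active = activation factor of at least 2 at 5 µM in the primary screen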;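 also: 0 = wells with 2.5 mM tranylcypromine and 1 = vehicle-only wells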
Cav32 inh: inhibitors of human Cav3.2 T-type calcium channel | O95180 | Cav3.2-expressing cells, Fluo-4 calcium fluorescence FDSS; active compounds read low | AID 449739 | 100,000 compounds, 4% hits | B-score at 10 µM;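 active = single-dose well whose peak fluorescence ratio is a statistical outlier from its plate by either plate-standardised score or position-corrected B-score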
CYP2C9 act: CYP2C9 (human) activation | 96,000 compounds, 1.4% hits | activation factor at 5 µM | recombinant CYP2C9, luciferin-H conversion, luminescence; active compounds read high; factor 1 = untreated enzyme, 0 = blocked | P11712;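 active = activation factor of 2 or more for CYP2C9 at a 5 µM dose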;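 also: 0 = sulfaphenazole-blocked wells and 1 = vehicle-only wells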
Rev-RRE block: disrupts HIV-1 Rev binding to RRE RNA; inhibition, % at 8 µM; P05866; Rev peptide-RRE RNA binding, FRET; 97,000 compounds, 0.79% hits;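 active = inhibition above the screen-wide mean plus 3 SD, cut at about 35% in these data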;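 also: 0% = median DMSO wells and 100% = median Neomycin B control wells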
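Probe or stimulus: fluorescein-Rev peptide as binding partner; assay system: Cy5-tagged RRE RNA duplex with fluorescein-tagged Rev peptide; timing: 5 min compound–RNA preincubation, then 15 min with peptide, 25 °C; medium: HEPES pH 7.5 buffer with KCl, MgCl2, NaCl and EDTA; signal: fluorescein-to-Cy5 FRET, 480 nm excitation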
* hit, by the source's call; nt = no result shown. Rows were chosen to be rich in hits. Some 27% of all compounds tested hit in one or more screens of this group.

SMILES | CYP2C19 inhib | CYP2C9 inh | CYP2C19 activ | Cav32 inh | CYP2C9 act | Rev-RRE block
O=[N+]([O-])c1cccc(-c2nc(-c3ccccc3)c(-c3cccs3)[nH]2)c1 | -6 | -18 | 1.1 | 0.28 | 1.2 | 11
CC(C)c1ccc(NC(=O)CSc2nc3c(c(=O)[nH]2)CCC3)cc1 | 14 | 60* | 0.9 | 0.2 | 0.4 | nt
CN(CC(=O)O/N=C(\N)c1ccc([N+](=O)[O-])cc1)S(=O)(=O)c1ccc2ccccc2c1 | 10 | -133 | 0.9 | nt | 2.3* | 7
COc1ccc(-n2nc3c(c2NC(=O)c2cc(Br)ccc2Cl)CS(=O)C3)cc1 (configuration not stated) | -16 | -10 | 1.2 | nt | 1.1 | 1
COc1ccc(NC(=O)c2c(C(F)(F)F)nn(C)c2SCc2ccccc2Cl)cc1 | 24 | 87* | 0.8 | 0.037 | 0.1 | 11
CS(=O)(=O)N(CC(=O)NCc1ccncc1)Cc1ccc(Cl)cc1 | 99* | 94* | 0 | -0.11 | 0.1 | 4
CCSC1=C(C#N)C2(CCCC2)C(C#N)=C(N)N1 | 95* | 95* | 0 | 0.78 | 0 | 3
COc1ccc(-c2nnc(SCC(=O)Nc3cc(F)ccc3C)o2)cc1 | 54* | -37 | 0.5 | -5.6* | 1.4 | 16
O=C(NC1CC1)c1cccc(Nc2ccc(-c3ccc4c(c3)OCCO4)nn2)c1 | 44 | 37 | 0.6 | -0.67 | 0.6 | 12
Fc1ccc(-n2nnnc2-c2cnc(-c3cccs3)nc2C(F)(F)F)cc1 | 34 | 86* | 0.7 | -3.3 | 0.1 | 16
Cc1ccc(C(=O)O/N=C\c2ccc(N3CCCCC3)c([N+](=O)[O-])c2)cc1 | 43 | 61* | 0.6 | -2.9 | 0.4 | 14
Cc1ccc(C2N(c3nccs3)C(=O)C3CCCN32)cc1 (configuration not stated) | 22 | -5 | 0.8 | -0.84 | 1.1 | 6
COC(=O)Nc1snnc1C | 9 | 16 | 0.9 | 0.33 | 0.8 | 4
O=C(COC(=O)c1c2c(nc3ccccc13)CCCC2)c1cccs1 | 12 | -3 | 0.9 | -1.5 | 1 | 8
O=C(CN1CCN(Cc2ccccc2Cl)C1=O)NCC1CCCO1 (configuration not stated) | 0 | -47 | 1 | 1 | 1.5 | nt
O=C(Cn1cc2c(n1)CCCC2)NCCc1ccccc1 | nt | nt | nt | 0.61 | nt | 0
CC(=O)c1cccc(NC(=O)CCS(=O)(=O)c2cccc3nonc23)c1 | 22 | 12 | 0.8 | 0.11 | 0.9 | nt
O=S(=O)(Nc1ncccn1)c1ccc(Nc2ncnc3ccccc23)cc1 | 32 | -9 | 0.7 | 0.18 | 1.1 | 8
Cn1cnnc1SC(C(=O)Nc1cccc(C(F)(F)F)c1)c1ccccc1 (configuration not stated) | 71* | 73* | 0.3 | -2.1 | 0.3 | 17
CCOC(=O)CSc1nc2c(sc(=S)n2-c2ccccc2OC)c(=O)n1Cc1ccco1 | 85* | 55* | 0.1 | -5.6* | 0.5 | 5
COc1ccc(S(=O)(=O)NCCSCc2ccco2)cc1OC | 60* | -124 | 0.4 | nt | 2.2* | 1
CC1(C)CC(=O)C2=C(C1)OC(N)=C(C#N)C2c1cccc(OC(=O)c2ccco2)c1 (configuration not stated) | -15 | 76* | 1.1 | 1.3 | 0.2 | 8
CCOC(=O)C1CCN(Cc2ccc(N(C)C)cc2)CC1 | 27 | -15 | 0.7 | nt | 1.1 | nt
CCOc1ccc(NC2=NCCC(=O)N2Cc2cccs2)cc1 | 50* | 56* | 0.5 | -0.2 | 0.4 | 0
COc1ccc(-c2noc(CCC(=O)Nc3ccc4c(c3)OCCO4)n2)cc1 | 66* | 76* | 0.3 | -0.33 | 0.2 | 6
SMILES | CYP2C19 inhib | CYP2C9 inh | CYP2C19 activ | Cav32 inh | CYP2C9 act | Rev-RRE block
Cc1ccc2c(c1)c(C)c(C)n2CC(O)CN1CCCCC1C (configuration not stated) | 75* | 5 | 0.3 | 0.15 | 0.9 | -3
Cc1ccc(Cn2ccc(NC(=O)CCSc3nc(-c4ccco4)cc(C(F)(F)F)n3)n2)cc1 | 81* | 93* | 0.2 | -9* | 0.1 | 10
CCOC(=O)c1cc2c(=O)n3ccccc3nc2n(C(C)C)c1=NC(=O)c1ccncc1 | 65* | 48 | 0.4 | 1.6 | 0.5 | 1
CCCCC1=CC2=C(c3ccco3)C(=O)C(C)(OC(=O)c3ccc(OC)cc3)C(=O)C2=CN1C1CCCC1 (configuration not stated) | nt | nt | nt | -0.22 | nt | nt
Cc1nn(C)c2ncc(C(=O)c3cc(F)ccc3O)cc12 | 95* | 68* | 0 | 0.035 | 0.3 | 6
CC12CC(NC(=O)N1CCc1ccccc1)c1cc(Cl)ccc1O2 (configuration not stated) | nt | nt | nt | -0.59 | nt | 15
COC(=O)c1[nH]c2ccc(F)cc2c1NS(=O)(=O)c1ccc(OC)cc1OC | 56* | 42 | 0.4 | -2 | 0.6 | 15
COC(CNC(=O)C1CC(=O)N(CCc2ccccc2)C1)OC (configuration not stated) | -7 | -2 | 1.1 | 0.47 | 1 | 5
Cc1ccc(S(=O)(=O)c2n[nH]n3c2nc(=O)c2ccccc23)cc1 | -5 | 94* | 1.1 | 1.5 | 0.1 | 2
CCC(=O)Nc1ccc(S(=O)(=O)Nc2cccc(C)c2)cc1OC | 71* | -60 | 0.3 | -0.27 | 1.6 | -2
Cc1nc2scc(-c3cccs3)c2c(=O)o1 | 80* | 55* | 0.2 | -0.32 | 0.5 | 7
COc1ccc(-c2cn[nH]c2N)c(OC)c1 | -14 | -21 | 1.1 | 1.7 | 1.2 | 5
COc1cc(NS(=O)(=O)c2ccc(Br)s2)cc(OC)c1 | 100* | 96* | 0 | -5.8* | 0 | 5
CC1CCC(NCc2ccco2)CC1 (configuration not stated) | -20 | -12 | 1.2 | 0.4 | 1.1 | 6
O=C(NCc1ccccc1)C1=C[C@H](c2ccc3c(c2)OCO3)C[C@H](OCc2ccc(CO)cc2)O1 | nt | nt | nt | -0.81 | nt | nt
CC(=O)Nc1cccc(NC(=O)CSc2nnc(Cc3cccn3C)n2-c2ccc(C)cc2)c1 | 3 | 38 | 1 | -3.7 | 0.6 | 6
O=C(Nc1ccccc1C(=O)NCc1ccc(Cl)cc1)c1ccco1 | 22 | 58* | 0.8 | nt | 0.4 | 12
COc1ccc(NS(=O)(=O)c2ccc(OCC(=O)N3CCCC3)cc2)cc1 | 20 | -9 | 0.8 | 1.1 | 1.1 | 2
COc1cc(C2C(C#N)=C(N)Oc3cc(C)oc(=O)c32)cc2c1OCO2 (configuration not stated) | 20 | 54* | 0.8 | -1 | 0.5 | 7
CC(Nc1c([N+](=O)[O-])c(=O)oc2ccccc12)C(Cl)c1ccccc1 (configuration not stated) | 97* | 33 | 0 | -0.068 | 0.7 | 1
COc1cccc(CNC(=O)CCCNS(=O)(=O)c2cccs2)c1 | 32 | 30 | 0.7 | 0.29 | 0.7 | 3
O=C(NCc1nc2ccccc2[nH]1)C1=C[C@H](c2ccc3c(c2)OCO3)C[C@H](OCc2ccc(CO)cc2)O1 | nt | nt | nt | -1.4 | nt | nt
CCCCCCC(=O)Nc1cc2c(C)cc(=O)oc2cc1C | 41 | -155 | 0.6 | -0.07 | 2.5* | 2
COc1cccc(NC(=O)c2ccc(CN3CCOCC3)cc2)c1 | -2 | -2 | 1 | 0.56 | 1 | -1

Screens deposited in PubChem BioAssay by several laboratories.
